# Source: PubChem BioAssay (several laboratories)
# ARFGAP1 inhibitor = inhibits rat ARF GTPase activating protein 1 | Q62848 | Arfgap1-stimulated ARF1 GTP hydrolysis, GDP FP detection | inhibition, % at 16.5 µM | 0.26% of 360,000 active;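 active = inhibition above a per-plate limit, mean inhibition of low control wells plus 3 SD, cut at about 25% in these data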;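 also: 0% = DMSO wells with enzyme and 100% = wells lacking Arfgap1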
#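 Material: rat Arfgap1 catalytic domain, aa 1-136; also added: human ARF1(Δ1-17)-GTP substrate; compound dosing: one concentration, 16.5 µM, DMSO 1.26%; incubation: GTP hydrolysis reaction 2 h at 25 °C; measured by: Tracer-displacement fluorescence polarization with EDTA stop, 620/688 nm; evaluation: % inhibition from polarization; repeats: one replicate per compound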
# V-ATPase pHluor = alters yeast V-ATPase proton transport; S. cerevisiae, pHLuorin cytosolic pH fluorescence; response, % at 10 µM; 0.37% of 350,000 active; in the data active = response mostly above about 7.3%, no sharp cut-off; inactive = mostly below about 5.4%; also: actives read high
# ASAP1 GAP inh = inhibitors of human ASAP1 ArfGAP activity; ASAP1-stimulated ARF1 GTP hydrolysis, GDP FP detection; inhibition, % at 16.5 µM; 0.19% of 360,000 active; AID 624377; in the data active = inhibition above about 25%;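 also: 0% = vehicle with enzyme and substrate and 100% = no enzyme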
# CendR NRP1 mod = alters CendR peptide binding to human NRP-1; AID 602438; 0.85% of 360,000 active; FAM-RPARPAR peptide binding to NRP-1, fluorescence polarization; O14786; inhibition, % at 25 µM;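 active = inhibition or corrected inhibition above about 18%, plus a signal ratio from 0.5 to 1.5, limit read from the data, passing the limit was not always enough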
# Target sequence (O14786 whole entry, looked up): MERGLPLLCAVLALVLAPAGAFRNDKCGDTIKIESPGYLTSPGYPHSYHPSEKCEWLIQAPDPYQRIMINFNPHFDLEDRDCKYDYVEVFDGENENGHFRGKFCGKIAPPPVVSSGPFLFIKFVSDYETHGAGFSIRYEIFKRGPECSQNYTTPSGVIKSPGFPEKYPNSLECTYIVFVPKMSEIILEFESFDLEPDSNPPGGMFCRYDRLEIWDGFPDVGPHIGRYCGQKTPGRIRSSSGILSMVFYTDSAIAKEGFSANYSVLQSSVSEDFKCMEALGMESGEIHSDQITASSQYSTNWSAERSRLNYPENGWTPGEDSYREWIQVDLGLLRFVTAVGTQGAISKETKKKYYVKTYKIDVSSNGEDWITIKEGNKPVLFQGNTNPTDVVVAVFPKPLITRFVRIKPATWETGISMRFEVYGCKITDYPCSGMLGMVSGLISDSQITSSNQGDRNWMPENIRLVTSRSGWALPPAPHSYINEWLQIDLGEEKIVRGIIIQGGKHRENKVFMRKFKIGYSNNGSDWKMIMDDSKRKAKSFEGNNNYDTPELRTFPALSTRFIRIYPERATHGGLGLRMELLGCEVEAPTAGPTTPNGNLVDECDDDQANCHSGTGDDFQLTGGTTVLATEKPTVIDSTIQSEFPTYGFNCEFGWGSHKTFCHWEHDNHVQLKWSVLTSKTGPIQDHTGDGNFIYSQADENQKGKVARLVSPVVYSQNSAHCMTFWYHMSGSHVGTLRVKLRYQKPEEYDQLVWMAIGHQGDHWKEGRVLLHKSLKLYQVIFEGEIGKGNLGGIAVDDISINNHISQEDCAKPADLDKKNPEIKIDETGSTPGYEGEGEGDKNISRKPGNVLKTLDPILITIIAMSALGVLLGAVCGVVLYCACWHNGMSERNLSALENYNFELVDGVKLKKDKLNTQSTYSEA
# Exocytosis inh = blocks lytic granule exocytosis; TALL-104 LAMP-1 surface exposure, flow cytometry; cells stimulated with thapsigargin and PMA; inhibition, % at 10 µM; 0.66% of 360,000 active;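 active = inhibition above about 55%, limit read from the data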
# Starred values were filed as active, the others as inactive; . = not tested or not shown. Only some compounds are listed: those with a hit (about 2.2% of all), similar ones and a draw of the others.
SMILES,ARFGAP1 inhibitor,V-ATPase pHluor,ASAP1 GAP inh,CendR NRP1 mod,Exocytosis inh
c1ccc(-c2ccc3cnccc3n2)cc1,-9,.,-8,1,0
O=C(NNC(=O)c1csc(N2CCOCC2)n1)c1ccc(=O)[nH]c1,2,11,-12,25*,3
CCOc1ccc2c(c1)OC1(CCC(C)C1)CC2=O (configuration not stated),0,-11,-14,28*,4
O=C(CSCc1ccccc1Br)NNC(=S)NCc1ccco1,6,-2,8,21*,0
CCCCN1C(=O)Cc2c1nc(N)c1c(N)nc(N(CCC)CCC)c(C#N)c21,-3,-3,-9,-11,72*
O=C(Nc1ccc([N+](=O)[O-])cc1)Nc1ccc(N2CCOCC2)c2nonc12,-1,-1,-5,3,77*
Cc1ccc(S(=O)(=O)N2CCCc3nc(C)c(C)cc32)cc1,9,.,-5,.,.
CC(C)(C)c1ccc(C(=O)N2CCN(Cc3ccccc3)CC2)cc1,-6,1,0,-2,18
COc1cccc(C(=O)C(C#N)=C(SC)SC)c1,6,-2,-8,2,70*
O=C1c2cc(Cl)ccc2OC2(CCNCC2)C12CC(c1ccccc1)=NO2 (configuration not stated),-11,-4,1,-2,-2
Cc1ccc(NC(=O)NC(=O)CSc2nnc(-c3ccc(Cl)cc3Cl)n2N)c(C)c1,-9,14*,-1,0,0
CCc1ccc(NC(=S)N2CCN(C)CC2)cc1,5,-1,-16,21*,2
CCCCCCCCN1C(=O)[C@@H](CC(=O)N2CCOCC2)C[C@@]2(C(=O)OC)C1=C[C@H](C1CCCC1)O[C@@H]2C,3,.,6,.,.
CCOc1ccc(NS(=O)(=O)c2ccc(C(=O)N(C)CC(=O)Nc3ccccc3Br)cc2)cc1,-7,0,-7,-3,-10
N#Cc1c(NC(=O)c2ccccc2Cl)n(Cc2ccccc2)c2nc3ccccc3nc12,0,4,-6,-22,104*
CC(C)(C=O)C1=CC(=O)c2ccccc2C1=O,3,16*,17,19,91*
CC(C)COc1ccc(-c2nnc(-c3ccco3)o2)cc1,3,5,-10,-7,5
C#CCOCCOCCOCCNc1nc(N2CCN(C(=O)Cn3cc(CCCN=C(N)N)nn3)CC2)nc(N2CCN(C(=O)Cn3cc(CC(C)O)nn3)CC2)n1 (configuration not stated),3,2,9,25*,1
CCN(CC)CC(=O)Nc1ccc(-c2nc3cc(NC(=O)CN(CC)CC)ccc3o2)cc1,7,-2,-9,17*,0
Cc1ccc(NCCc2ccc(C)nc2)cc1,-5,2,-1,20*,0
CC(C)C[C@@H](C)C(=O)N(Cc1ccccc1)c1ccccc1,22,-4,10,32*,9
CCn1c(=O)cc(SCC(=O)N2CCCCC2)c2ccccc21,-1,2,6,22*,1
O=C1C=CC(=O)N1c1cccc(-c2ccccc2)c1,-4,32*,-7,2,25
O=C(O)c1ccccc1C(=O)Nc1ccc(Oc2cccc3ccccc23)cc1,3,-2,-7,-8,7
Cc1c(C(=O)O)cccc1-n1c(C)cc(/C=N/Nc2ccc([N+](=O)[O-])cn2)c1C,5,16*,11,-65,-2
SMILES,ARFGAP1 inhibitor,V-ATPase pHluor,ASAP1 GAP inh,CendR NRP1 mod,Exocytosis inh
Cc1cc(SCC(=O)c2ccccc2)nc(C)n1,0,1,1,26*,-1
CC(=O)C1=C(C)N(Cc2ccc(Cl)cc2)C(=S)NC1c1ccc(Cl)cc1 (configuration not stated),10,.,4,.,.
Cn1c(O)c(/C=N/NC(=O)c2cc3ccccc3cc2O)c2ccccc21,14,2,14,-131,83*
O=C(CN1CCN(c2ccc(F)cc2)CC1)NCC1CCCO1 (configuration not stated),-3,5,2,-7,-5
O=C(CN1C(=O)c2ccccc2C1=O)NC(Cc1ccccc1)C(=O)O (configuration not stated),3,0,-2,-5,-2
COc1ccc(C2(C(=O)NC3CCCCC3)CCOCC2)cc1OC,-3,4,13,24*,3
CCc1c(-c2ccc(F)cc2F)ncn1CCc1ccccc1OC,9,.,0,.,.
CCCCNc1cccc2c1S(=O)(=O)N[C@@H](CC(C)C)CO2,10,.,6,.,.
Cn1c(=O)c2ccccc2n(C)c1=O,3,.,9,.,.
COCCn1c(Cc2ccccc2)nnc1SCC(=O)NC1CC1,-3,-4,-4,25*,-1
CCn1ncc(Br)c1C(=O)Nc1ccn(C23CC4CC(CC(C4)C2)C3)n1,6,3,-3,-6,-3
O=C(Cc1cccc(NC(=O)C2CCCN(C(=O)C3CCCC3)C2)c1)Nc1ccc(C(=O)N2CCOCC2)cc1 (configuration not stated),-1,0,2,-1,0
CCOC(=O)[C@@H]1[C@H]2COc3ccccc3[C@H]2N2C(=O)N(c3cccc(Cl)c3)C(=O)[C@@]12C,.,-5,.,5,-8
Cc1onc(-c2ccccc2Cl)c1C(=O)N1CCOC12CCCCC2,-11,5,14,3,1
CC(=O)c1c(C)[nH]c(C(=O)COC(=O)Cc2ccccc2F)c1C,-2,1,13,1,1
CCN1C(=O)N(C(C)=O)[C@@H]2C[C@H](C(=O)N3CCCC3)[C@H](C)[C@H](c3ccccc3)C[C@@H]21,3,.,-11,.,.
NC(=O)c1c(NC(=O)C(=O)N2CCOCC2)sc2c1CCCC2,8,-1,-5,32*,-2
CC(=O)NC(c1cccc(F)c1)c1nc(-c2cccc(C(F)(F)F)c2)cs1 (configuration not stated),-5,.,4,25*,-7
CCCCc1c(-c2ccccc2OC)ncn1Cc1c(F)cccc1F,-1,.,-5,.,.
CCc1nc2ccc(C(=O)NCCc3ccccn3)cn2c1N(C)Cc1cccs1,-6,.,4,7,-9
COc1ccc(NC(=O)Nc2nnc([C@H]3C[C@H](O)[C@@H](CO)O3)s2)cc1,-10,.,-16,-11,-11
Cc1c(NC(=O)C(Sc2ccccc2)c2ccccc2)cccc1[N+](=O)[O-] (configuration not stated),-6,-1,12,4,59*
